In experiment [1] the target is Norepinephrine transporter (Rattus norvegicus, UniProt Q9WTR4). Nature of the experiment: Inhibition of [3H]nisoxetine binding to the norepinephrine transporter in rat midbrain.
Experiment [2] concerns the target Monoamine transporters; Norepinephrine & serotonin (Rattus norvegicus) (UniProt P31652+Q9WTR4). As to the kind of experiment: Selectivity for norepinephrine and serotonin transporters. In kind it is protein assay. Summed up:
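The NE/5-HT IC50 ratio is derived from IC50 values from two binding assays in rat brain. One is [3H]nisoxetine binding in midbrain (NE transporter). The other is [3H]paroxetine binding in frontal cortex (5-HT transporter).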

Experiment [3] has as its target Sodium-dependent serotonin transporter (Rattus norvegicus, UniProt P31652). As to the kind of experiment: Inhibition of [3H]paroxetine binding to serotonin transporter in rat frontal cortex. In kind it is tissue-based.
Experiment [4] deals with Monoamine transporters; serotonin & dopamine (Rattus norvegicus) (UniProt P31652+P23977). As to the kind of experiment: Selectivity for dopamine and serotonin transporters. In kind it is protein assay.
Chain of Monoamine transporters; serotonin & dopamine (Rattus norvegicus) (P23977 whole entry, looked up): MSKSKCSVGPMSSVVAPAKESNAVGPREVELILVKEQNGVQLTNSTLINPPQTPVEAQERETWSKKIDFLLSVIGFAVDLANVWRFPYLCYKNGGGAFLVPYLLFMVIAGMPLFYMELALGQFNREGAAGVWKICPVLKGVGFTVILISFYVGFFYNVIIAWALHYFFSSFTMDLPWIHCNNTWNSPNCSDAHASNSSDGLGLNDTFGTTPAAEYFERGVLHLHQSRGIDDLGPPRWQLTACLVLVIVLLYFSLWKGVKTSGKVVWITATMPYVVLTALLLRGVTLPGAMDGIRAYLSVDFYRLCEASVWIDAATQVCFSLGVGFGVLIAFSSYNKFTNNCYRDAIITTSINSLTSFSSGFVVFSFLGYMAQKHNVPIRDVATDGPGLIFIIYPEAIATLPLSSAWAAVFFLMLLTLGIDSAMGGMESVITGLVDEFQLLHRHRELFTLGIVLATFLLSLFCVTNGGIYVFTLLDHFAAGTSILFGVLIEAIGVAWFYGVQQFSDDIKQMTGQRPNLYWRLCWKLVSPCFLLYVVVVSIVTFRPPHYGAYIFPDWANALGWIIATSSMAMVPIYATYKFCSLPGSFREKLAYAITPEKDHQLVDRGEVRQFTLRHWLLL
Chain of Monoamine transporters; serotonin & dopamine (Rattus norvegicus) (P31652 whole entry, looked up): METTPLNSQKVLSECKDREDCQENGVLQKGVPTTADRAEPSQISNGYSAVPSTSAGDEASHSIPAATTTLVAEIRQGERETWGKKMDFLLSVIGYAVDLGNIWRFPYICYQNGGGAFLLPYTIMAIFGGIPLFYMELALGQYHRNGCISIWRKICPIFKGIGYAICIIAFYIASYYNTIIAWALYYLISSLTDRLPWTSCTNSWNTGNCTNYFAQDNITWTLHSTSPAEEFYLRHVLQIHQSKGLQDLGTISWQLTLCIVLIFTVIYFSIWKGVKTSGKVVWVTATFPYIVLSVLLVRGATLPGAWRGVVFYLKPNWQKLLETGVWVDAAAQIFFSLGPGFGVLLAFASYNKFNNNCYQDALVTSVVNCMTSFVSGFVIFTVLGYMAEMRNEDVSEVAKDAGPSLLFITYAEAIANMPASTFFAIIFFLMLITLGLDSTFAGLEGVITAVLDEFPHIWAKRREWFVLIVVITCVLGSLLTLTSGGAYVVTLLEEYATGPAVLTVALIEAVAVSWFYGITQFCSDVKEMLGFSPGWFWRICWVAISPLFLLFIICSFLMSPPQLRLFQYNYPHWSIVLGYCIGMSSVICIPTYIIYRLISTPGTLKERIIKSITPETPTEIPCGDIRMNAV
Experiment [5] has as its target Sodium-dependent dopamine transporter (Rattus norvegicus, UniProt P23977). As to the kind of experiment: Inhibition of [3H]WIN-35428 binding to the dopamine transporter in rat striata.

In general, IC50 refers to the concentration needed to halve the response being measured. A lower IC50 goes with higher potency.

Chain of Sodium-dependent dopamine transporter (P23977 whole entry): as the sequence (P23977 whole entry, looked up) above
Chain of Norepinephrine transporter (Q9WTR4 whole entry): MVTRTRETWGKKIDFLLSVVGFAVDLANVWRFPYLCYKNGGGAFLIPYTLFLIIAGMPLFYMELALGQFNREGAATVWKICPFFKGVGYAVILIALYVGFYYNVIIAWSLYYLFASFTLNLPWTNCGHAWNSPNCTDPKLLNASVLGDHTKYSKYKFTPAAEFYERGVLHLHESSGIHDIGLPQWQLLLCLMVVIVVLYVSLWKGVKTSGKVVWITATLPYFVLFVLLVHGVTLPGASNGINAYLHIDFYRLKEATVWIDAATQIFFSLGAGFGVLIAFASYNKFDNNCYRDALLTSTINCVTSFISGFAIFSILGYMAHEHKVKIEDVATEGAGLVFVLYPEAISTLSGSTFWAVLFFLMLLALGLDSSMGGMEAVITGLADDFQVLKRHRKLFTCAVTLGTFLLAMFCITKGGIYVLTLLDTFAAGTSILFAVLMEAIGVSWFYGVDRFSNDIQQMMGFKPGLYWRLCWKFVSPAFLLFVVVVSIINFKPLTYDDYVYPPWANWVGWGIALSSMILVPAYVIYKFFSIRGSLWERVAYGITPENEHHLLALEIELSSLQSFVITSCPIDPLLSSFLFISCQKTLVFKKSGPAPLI
Chain of Sodium-dependent serotonin transporter (P31652 whole entry): as the sequence (P31652 whole entry, looked up) above

With `CCCc1ccc(C2CC3CCC(N3)C2C(=O)OC)cc1` (stereo not given), the half-inhibitory concentration (IC50) was 532 nM in experiment [1], 26 nM in experiment [3] and 212 nM in experiment [5]. Also, the Ratio in experiment [2] came to 21; in experiment [4], 8.2.

As for `C/C=C/c1ccc(C2CC3CCC(C2C(=O)OC)N3C)cc1` (stereo not given), the IC50 in experiment [1] worked out at 1590 nM; in experiment [5], 5.29 nM. Besides, the values for the Ratio in experiment [2] and in experiment [4] were 140 and 0.46, respectively.

Consider `C=CCc1ccc(C2CC3CCC(N3)C2C(=O)OC)cc1` (stereo not given), for which the IC50 came out at 89.7 nM in experiment [1], 6.2 nM in experiment [3] and 56.5 nM in experiment [5]. Further, the Ratio in experiment [2] is 15; in experiment [4], 9.1.

For `CC#Cc1ccc(C2CC3CCC(C2C(=O)OC)N3C)cc1` (stereo not given), the results for the IC50 in experiment [1] and in experiment [5] were 820 nM and 2.37 nM, respectively. In addition, the Ratio is 52 in experiment [2] and 0.15 in experiment [4].

For the compound `C/C=C\c1ccc(C2CC3CCC(N3)C2C(=O)OC)cc1` (cis isomer), the IC50 worked out at 147 nM in experiment [1], 1.15 nM in experiment [3] and 31.6 nM in experiment [5]. In addition, the figures for the Ratio in experiment [2] and in experiment [4] were 128 and 28, respectively.

Turning to `C=Cc1ccc(C2CC3CCC(N3)C2C(=O)OC)cc1` (stereo not given), the IC50 is 14.9 nM in experiment [1] and 1.73 nM in experiment [5]. Further, the Ratio came out at 6.6 in experiment [2] and 0.77 in experiment [4].

`C#Cc1ccc(C2CC3CCC(N3)C2C(=O)OC)cc1` (stereo not given): the IC50 in experiment [1] stood at 21.8 nM; in experiment [3], 1.59 nM; in experiment [5], 1.24 nM. Moreover, the Ratio in experiment [2] was 13.7; in experiment [4], 0.78.

For the compound `C=C(C)c1ccc(C2CC3CCC(C2C(=O)OC)N3C)cc1` (stereo not given), the IC50 in experiment [1] is 1330 nM; in experiment [5] it was 14.1 nM. The Ratio in experiment [2] worked out at 425; in experiment [4] it was 4.6.

Consider `CCc1ccc(C2CC3CCC(N3)C2C(=O)OC)cc1` (stereo not given), for which the IC50 in experiment [1] amounted to 122 nM; in experiment [5], 49.9 nM. For the same compound, the Ratio in experiment [2] stood at 15; in experiment [4], 6.1.

`COC(=O)[C@@H]1C2CCC(C[C@@H]1OC(=O)c1ccccc1)N2` (stereo not given in full): the IC50 in experiment [1] was 139 nM; in experiment [3] it was 127 nM; in experiment [5] it was 206 nM. Also, the Ratio in experiment [2] was 1.1; in experiment [4], 1.6.

As for `COC(=O)C1C(c2ccc(C(C)C)cc2)CC2CCC1N2C` (stereo not given), the IC50 in experiment [1] is 75000 nM; in experiment [3], 191 nM; in experiment [5], 597 nM. Also, the Ratio in experiment [2] was 392; in experiment [4] it was 3.1.

As for `C=Cc1ccc(C2CC3CCC(C2C(=O)OC)N3C)cc1` (stereo not given), the IC50 stood at 78 nM in experiment [1], 9.5 nM in experiment [3] and 1.24 nM in experiment [5]. The Ratio in experiment [2] came to 8.2; in experiment [4] it was 0.13.

For the compound `CCCc1ccc(C2CC3CCC(C2C(=O)OC)N3C)cc1` (stereo not given), the IC50 in experiment [1] turned out to be 3920 nM; in experiment [5], 68.5 nM. Besides, the Ratio amounted to 56 in experiment [2] and 0.97 in experiment [4].

As for `C/C=C/c1ccc(C2CC3CCC(N3)C2C(=O)OC)cc1` (trans isomer), the values for the IC50 in experiment [1], in experiment [3] and in experiment [5] were 54 nM, 1.3 nM and 28.6 nM, respectively. Besides, the Ratio in experiment [2] amounted to 42; in experiment [4], 22.

For the compound `CC#Cc1ccc(C2CC3CCC(N3)C2C(=O)OC)cc1` (stereo not given), the IC50 in experiment [1] is 116 nM; in experiment [3] it was 3.16 nM; in experiment [5] it was 6.11 nM. For the same compound, the Ratio in experiment [2] was 37; in experiment [4] it was 1.93.

For `CCc1ccc(C2CC3CCC(C2C(=O)OC)N3C)cc1` (stereo not given), the IC50 in experiment [1] was determined as 4030 nM; in experiment [5], 55 nM. The results for the Ratio in experiment [2] and in experiment [4] were 142 and 1.9, respectively.

On to `C#Cc1ccc(C2CC3CCC(C2C(=O)OC)N3C)cc1` (stereo not given), for which the IC50 came to 83.2 nM in experiment [1], 4.4 nM in experiment [3] and 1.2 nM in experiment [5]. The Ratio in experiment [2] turned out to be 19; in experiment [4], 0.27.

Turning to `C=C(C)c1ccc(C2CC3CCC(N3)C2C(=O)OC)cc1` (stereo not given), the IC50 stood at 144 nM in experiment [1], 0.6 nM in experiment [3] and 23 nM in experiment [5]. Further, the results for the Ratio in experiment [2] and in experiment [4] were 240 and 38, respectively.

For `C/C=C\c1ccc(C2CC3CCC(C2C(=O)OC)N3C)cc1` (stereo not given), the values for the IC50 in experiment [1], in experiment [3] and in experiment [5] were 2800 nM, 7.09 nM and 15 nM, respectively. Also, the Ratio in experiment [2] stood at 395; in experiment [4], 2.1.

As to `C=CCc1ccc(C2CC3CCC(C2C(=O)OC)N3C)cc1` (stereo not given), the IC50 in experiment [1] was 2480 nM; in experiment [3], 28.4 nM; in experiment [5] it was 32.8 nM. For the same compound, the values for the Ratio in experiment [2] and in experiment [4] were 87 and 1.16, respectively.

Consider `COC(=O)C1C2CCC(CC1c1ccc(C(C)C)cc1)N2` (stereo not given), for which the Ratio in experiment [2] is 21. In experiment [5], this compound came in with an IC50 of 320 nM.
